In one series the test system is ethanol-induced ulcers. As to the kind of experiment: Ethanol-induced gastric ulcer in rats. The series is classed as in vivo, Sprague Dawley male rats.
The nature of series [1]: Pharmacokinetic study in rabbits. The series is classed as in vivo, New Zealand White rabbits.
Another series relates to WRL-68 cells. The series can be described thus: MTT cell viability assay on normal human hepatic cells. Particulars: 24 hours, TQNLC concentration based on amount of TQ. In short, it runs like this: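 Human normal liver WRL-68 cells were grown in DMEM with 10% FBS, 100 units/mL penicillin and 0.1 mg/mL streptomycin at 37°C under 5% CO2. They were seeded at 1 × 10^5 cells/mL, held 24 h, then exposed to test compound for 24 h. MTT (2 mg/mL) was added for 1 h and A570 read. Viability is % of untreated absorbance; IC50 is the concentration giving 50% growth loss. Cisplatin served as positive control.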

The mark [2] stands for this setting: oral pretreatment 20 mg/kg 1 h before ethanol.
Setting [3] is: oral pretreatment 60 mg/Kg 1 h before ethanol.
Where [4] appears, read: New Zealand White, rabbit, plasma, ip, 10 mg/kg.
The mark [5] stands for this setting: TQ in rabbits, single extravascular (IP) dose of TQNLC(20) 10 mg/kg, n = 3.

Marks after values point to notes of the source that are not given here.

As to `COc1ccc2[nH]c([S+]([O-])Cc3ncc(C)c(OC)c3C)nc2c1` (stereo not shown) [Omeprazole], the “PAS-positive mucus versus ulcer control group (in words)” value in the series with ethanol-induced ulcers (oral 20 mg/kg, PAS staining) is “more PAS-positive mucus”. Also, the “Histopathology of stomach versus ulcer control group (in words)” value in the series with ethanol-induced ulcers (oral 20 mg/kg, hematoxylin and eosin) is on record as “improved”. Moreover, in the series on ethanol-induced ulcers (setting [2]), the “I% (inhibition percentage of ulcer area)” value came to 80.8% and the “UA (ulcer area)” value is listed as 183 ± 5.8^b mm^2. The “pH (gastric juice)” value in the series with ethanol-induced ulcers (oral pretreatment 20 mg/kg 1 h before ethanol 5 mL/kg) was 6.43 ± 0.2^b.
With `CC1=CC(=O)C(C(C)C)=CC1=O` [Thymoquinone, thymoquinone], in the series on ethanol-induced ulcers (setting [3]), the “I% (inhibition percentage of ulcer area)” value is recorded as 89.1%, the “Mucus (weight of gastric mucosa)” value is on record as 3.24 ± 0.4^d, the “UA (ulcer area)” value was 112.4 ± 3.2^e mm^2 and the “pH (gastric juice)” value is reported as 6.5 ± 0.3^c. Also, in series [1] (setting [4]), the AUC(0-inf) (usually the area under the concentration-time curve extrapolated to infinity) worked out at 26822 ± 9.4 ng·h/mL; the Cmax – broadly, the highest concentration seen after dosing – was determined as 4810 ± 55.5 ng/mL; the Tmax (usually the time from dosing to the highest level) is 3.96 ± 0.19 h; the half-life (in general, the time in which the quantity being followed falls by half) is 4.493 ± 0.015 h. In series [1] (setting [5]), the “CL (clearance)” value amounted to 11.8 ± 0.517 mL/min/kg and the “Vd (volume of distribution)” value turned out to be 4.32 ± 0.34 L/kg.
For the compound `N.N.[Cl][Pt][Cl]` [cisplatin], in the series with WRL-68 cells, the “IC50 (concentration causing 50% loss of cell growth)” value was found to be 5.1 ± 0.28 µg/mL.

The values above are taken from paper PMC3692342 (International Journal of Nanomedicine, 2013).
